Assay results gathered from unrelated publications.
PARP3: Protein mono-ADP-ribosyltransferase PARP3 (PARP3, Homo sapiens, UniProt Q9Y6F1)
ADRA1B: Alpha-1B adrenergic receptor (ADRA1B, Homo sapiens, UniProt P35368)
Mapk1: Mitogen-activated protein kinase 1 (Mapk1, Mus musculus, UniProt P63085)
MMP1: Interstitial collagenase (MMP1, Homo sapiens, UniProt P03956)
Ptgs2: Prostaglandin G/H synthase 2 (Ptgs2, Mus musculus, UniProt Q05769)

| SMILES | target | assay | system | setting | inhibition |
| --- | --- | --- | --- | --- | --- |
| O=C1CCCc2c(O)cccc2N1 | PARP3 | enzyme activity, inhibitor |  | 10 µM | 0% |
| CC/C(=N\NC(=O)C(C)Nc1ccccc1)c1ccc(O)c(C)c1O (stereo not drawn) | cAMP-dependent protein kinase catalytic subunit gamma (PRKACG, Homo sapiens, UniProt P22612) | enzyme activity, inhibitor |  | 0.1 µM | 34.9% |
| COc1cc(NC(C)=O)c(Cl)cc1C(=O)Nc1nccs1 | ADRA1B | cell-free assay |  | 10 µM | 4.3% |
| Cc1ccc(Nc2nccc(N(C)c3ccc4c(C)n(C)nc4c3)n2)cc1S(N)(=O)=O | Mapk1 | enzyme activity, inhibitor |  | 0.3 µM | -2% |
| COc1cc2c(cc1OC)-c1nnnn1CCC2 | PARP3 | enzyme activity, inhibitor |  | 10 µM | 45% |
| O=C(O)c1ncccc1O | MMP1 | enzyme activity, inhibitor, fluorescence |  | 1 mM | ~50% |
| CCN(CC)CCNC(=O)c1c(C)[nH]c(/C=C2\C(=O)Nc3ccc(F)cc32)c1C | Mapk1 | enzyme activity, inhibitor |  | 0.3 µM | -16% |
| COc1cc(CCN2CCN(CCCc3ccccc3)CC2)ccc1O | Sodium-dependent dopamine transporter (Slc6a3, Mus musculus, UniProt Q61327) | ligand displacement, radioligand |  | 10 µM, cell membranes | 20% |
| Nc1ccc2c(c1)CCCn1nnnc1-2 | PARP3 | enzyme activity, inhibitor |  | 10 µM | 0% |
| O=C(O)Cc1ccccc1Nc1c(F)cccc1Cl | Ptgs2 | enzyme activity, inhibitor |  | 10 µM, with preincubation | 25% |
| CN(C)C1CCN(CC#Cc2nn(C3CCCC3)c3nc(NCc4ccccc4)ncc23)C1 (stereo not drawn) | Interleukin-1 receptor-associated kinase 1 (IRAK1, Homo sapiens, UniProt P51617) | enzyme activity, inhibitor, FRET |  | 1 µM | 13% |
| Ic1cccc2cnccc12 | ADP-ribosyl cyclase/cyclic ADP-ribose hydrolase 1 (CD38, Homo sapiens, UniProt P28907) | enzyme activity, inhibitor |  | 10 µM | 0% |
| CCN1CCN(Cc2ccc(NC(=O)c3ccc(C)c(Oc4ccnc5[nH]ccc45)c3)cc2C(F)(F)F)CC1 | Microtubule-associated serine/threonine-protein kinase 4 (MAST4, Homo sapiens, UniProt O15021) | target engagement in cells, inhibitor, chemoproteomics | Huh-7 | 1 µM | -11.5% |
| O=C1C=Cc2occ(C(=O)c3ccccc3)c2C1=O | MMP1 | enzyme activity, inhibitor |  | 100 µM | ≤ 0% |
| CCCNc1nc2ccccc2n1Cc1ccc(Cl)cc1 | ADRA1B | ligand displacement |  | 10 µM | 16.1% |
| O=C1NCCCc2c(O)cccc21 | PARP3 | enzyme activity, inhibitor |  | 10 µM | 20% |
| COc1ccc2c(c1)C(CC(=O)O)=C/C2=C\c1ccc(SC)cc1 | Ptgs2 | enzyme activity, inhibitor |  | 4 µM | 8% |
| Cn1cnc(Br)c1C1=CN(c2ncnc3[nH]cnc23)CCS1 | Myosin-IIIa (MYO3A, Homo sapiens, UniProt Q8NEV4) | enzyme activity, inhibitor, radiometric |  | 2 µM | 29.9% |
